# Measurements as given in ChEMBL document CHEMBL4814057, “4-4-(Anilinomethyl)-3-[4-(trifluoromethyl)phenyl]-1H-pyrazol-1-ylbenzoic acid derivatives as potent anti-gram-positive bacterial agents” (Eur J Med Chem, 2021).
# The source made the active and inactive calls. The rule behind the calls is not given here.
# How the values were obtained:
# Staphylococcus aureus [1] = test: Antimicrobial activity against methicillin-susceptible Staphylococcus aureus ATCC 25923 assessed as bacterial growth inhibitions by CLSI protocol based microdilution method; format: functional
# Staphylococcus aureus [2] = test: Antimicrobial activity against antibiotic-resistant Staphylococcus aureus BM-2312 assessed as bacterial growth inhibitions by CLSI protocol based microdilution method; format: functional
# Staphylococcus aureus [3] = test: Antimicrobial activity against methicillin-resistant Staphylococcus aureus ATCC 33591 assessed as bacterial growth inhibitions by CLSI protocol based microdilution method; format: functional
# Staphylococcus aureus [4] = test: Antimicrobial activity against methicillin-resistant Staphylococcus aureus ATCC 700699 assessed as bacterial growth inhibitions by CLSI protocol based microdilution method; format: functional
# Staphylococcus aureus [5] = test: Antimicrobial activity against methicillin-resistant Staphylococcus aureus ATCC 33592 assessed as bacterial growth inhibitions by CLSI protocol based microdilution method; format: functional
# [6] = tested on: Staphylococcus epidermidis; test: Antimicrobial activity against methicillin-resistant Staphylococcus epidermidis ATCC 700296 assessed as bacterial growth inhibitions by CLSI protocol based microdilution method; format: functional
# Bacillus subtilis = test: Antimicrobial activity against Bacillus subtilis ATCC 6623 assessed as bacterial growth inhibitions by CLSI protocol based microdilution method; format: functional
# Method in brief: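 Broth microdilution starting at 50 µg/ml with 2-fold serial dilutions; run in triplicate.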
# Enterococcus faecium [7] = test: Antimicrobial activity against vancomycin-resistant Enterococcus faecium ATCC 700221 assessed as bacterial growth inhibitions by CLSI protocol based microdilution method; format: functional
# Enterococcus faecalis [8] = test: Antibiofilm activity against Enterococcus faecalis ATCC 29212 assessed as inhibition of biofilm formation at 2 times MIC after 24 hrs by crystal violet staining based assay relative to control; format: functional; parameters: scale not given: the % may be the effect or the level left
# Method in brief: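 Overnight culture brought to 0.5 McFarland in PBS, diluted 1:100 in CAMHB with 1% glucose. Inhibition: cells plus compound (in DMSO) at 2x, 1x, 0.5xMIC, 24 h at 35 °C, triplicate. Destruction: 24 h biofilm grown without drug, washed, fresh medium with compound, further 24 h. Then washed, dried, 0.1% crystal violet, solubilized in 33% acetic acid, OD 620 nm. Controls are DMSO-only and broth-only wells.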
# Enterococcus faecalis [9] = test: Antimicrobial activity against vancomycin-susceptible Enterococcus faecalis ATCC 29212 assessed as bacterial growth inhibitions by CLSI protocol based microdilution method
# Enterococcus faecium [10] = test: Antimicrobial activity against vancomycin-resistant Enterococcus faecium clinical isolate 1088051 by CLSI-based broth microdilution assay; format: functional
# Enterococcus faecium [11] = test: Antimicrobial activity against vancomycin-resistant Enterococcus faecium clinical isolate 1091563 by CLSI-based broth microdilution assay; format: functional
# Enterococcus faecium [12] = test: Antimicrobial activity against vancomycin-resistant Enterococcus faecium clinical isolate 1091720 by CLSI-based broth microdilution assay; format: functional
# Enterococcus faecium [13] = test: Antimicrobial activity against vancomycin-resistant Enterococcus faecium clinical isolate 1094112 by CLSI-based broth microdilution assay; format: functional
# Enterococcus faecium [14] = test: Antimicrobial activity against vancomycin-resistant Enterococcus faecium clinical isolate 1100440 by CLSI-based broth microdilution assay; format: functional
# Enterococcus faecium [15] = test: Antimicrobial activity against vancomycin-resistant Enterococcus faecium clinical isolate 1088168 by CLSI-based broth microdilution assay; format: functional
# Enterococcus faecium [16] = test: Antimicrobial activity against vancomycin-resistant Enterococcus faecium clinical isolate 1088228 by CLSI-based broth microdilution assay; format: functional
# Enterococcus faecium [17] = test: Antimicrobial activity against vancomycin-resistant Enterococcus faecium clinical isolate 1088925 by CLSI-based broth microdilution assay; format: functional
# Enterococcus faecium [18] = test: Antimicrobial activity against vancomycin-resistant Enterococcus faecium clinical isolate 1089544 by CLSI-based broth microdilution assay; format: functional
# Enterococcus faecium [19] = test: Antimicrobial activity against vancomycin-resistant Enterococcus faecium clinical isolate 1091282 by CLSI-based broth microdilution assay; format: functional
# Staphylococcus aureus [20] = test: Antimicrobial activity against methicillin-sensitive Staphylococcus aureus ATCC 29213 by CLSI-based broth microdilution assay; format: functional
# Staphylococcus aureus [21] = test: Antimicrobial activity against methicillin-sensitive Staphylococcus aureus clinical isolate 1088105 by CLSI-based broth microdilution assay; format: functional
# Staphylococcus aureus [22] = test: Antimicrobial activity against methicillin-sensitive Staphylococcus aureus clinical isolate 1088626 by CLSI-based broth microdilution assay; format: functional
# Staphylococcus aureus [23] = test: Antimicrobial activity against methicillin-resistant Staphylococcus aureus clinical isolate 1088064 by CLSI-based broth microdilution assay; format: functional
# Staphylococcus aureus [24] = test: Antimicrobial activity against methicillin-resistant Staphylococcus aureus clinical isolate 1088610 by CLSI-based broth microdilution assay; format: functional
# Staphylococcus aureus [25] = test: Antimicrobial activity against methicillin-resistant Staphylococcus aureus clinical isolate 1088888 by CLSI-based broth microdilution assay; format: functional
# Staphylococcus aureus [26] = test: Antimicrobial activity against methicillin-resistant Staphylococcus aureus clinical isolate 1089106 by CLSI-based broth microdilution assay; format: functional
# Staphylococcus aureus [27] = test: Antibacterial activity against methicillin resistant Staphylococcus aureus ATCC 700699 persisters assessed as reduction in viability at 64 times MIC by colony counting method; format: functional, organism-based
# Method in brief: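 Stationary-phase S. aureus from overnight CAMHB culture (35 °C, 200 rpm), washed thrice in PBS, diluted to ~5 × 10^8 CFU/ml. Incubated with antibiotic at 35 °C, 200 rpm. Aliquots taken at set times, washed, serially diluted in PBS, drop-plated (6 × 6) on TSA with 5% sheep blood. Colonies counted after 18–20 h at 35 °C. Triplicates.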
Compound,MIC (Staphylococcus aureus [1]) [µg/mL],MIC (Staphylococcus aureus [2]) [µg/mL],MIC (Staphylococcus aureus [3]),MIC (Staphylococcus aureus [4]),MIC (Staphylococcus aureus [5]),MIC [6] [µg/mL],MIC (Bacillus subtilis),MIC (Enterococcus faecium [7]),MIC (Enterococcus faecalis [9]),further results
O=C(O)c1ccc(-n2cc(CNc3cc(Cl)c(F)c(Cl)c3F)c(-c3ccc(C(F)(F)F)cc3)n2)cc1,0.78,0.78,0.78 µg/mL,0.78 µg/mL,0.78 µg/mL,0.78,0.78 µg/mL,0.78 µg/mL,0.78 µg/mL,Activity (Enterococcus faecalis [8]): 80%
O=C(O)c1ccc(-n2cc(CNc3ccc(C(=O)O)c(C(F)(F)F)c3)c(-c3ccc(C(F)(F)F)cc3)n2)cc1,50,50,inactive,inactive,inactive,50,inactive,inactive,inactive,
Cc1onc(-c2ccccc2)c1C(=O)N[C@@H]1C(=O)N2[C@@H]1SC(C)(C)[C@@H]2C(=O)O [OXACILLIN],,,,,,,,,,MIC (Enterococcus faecium [10]): > 32 µg/mL; MIC (Enterococcus faecium [11]): > 32 µg/mL; MIC (Enterococcus faecium [12]): > 32 µg/mL; MIC (Enterococcus faecium [13]): > 32 µg/mL; MIC (Enterococcus faecium [14]): > 32 µg/mL; MIC (Enterococcus faecium [15]): > 32 µg/mL; MIC (Enterococcus faecium [16]): > 32 µg/mL; MIC (Enterococcus faecium [17]): > 32 µg/mL; MIC (Enterococcus faecium [18]): > 32 µg/mL; MIC (Enterococcus faecium [19]): > 32 µg/mL; MIC (Staphylococcus aureus [20]): 1 µg/mL; MIC (Staphylococcus aureus [21]): 1 µg/mL; MIC (Staphylococcus aureus [22]): 0.5 µg/mL; MIC (Staphylococcus aureus [23]): 0.5 µg/mL; MIC (Staphylococcus aureus [24]): 0.5 µg/mL; MIC (Staphylococcus aureus [25]): 1 µg/mL; MIC (Staphylococcus aureus [26]): 1 µg/mL
O=C(O)c1ccc(-n2cc(CNc3cc(Br)cc(C(F)(F)F)c3)c(-c3ccc(C(F)(F)F)cc3)n2)cc1,0.78,0.78,3.12 µg/mL,0.78 µg/mL,0.78 µg/mL,1.56,0.78 µg/mL,0.78 µg/mL,0.78 µg/mL,
O=C(O)c1ccc(-n2cc(CNc3cc(Cl)cc(Cl)c3)c(-c3ccc(C(F)(F)F)cc3)n2)cc1,0.78,0.78,0.78 µg/mL,0.78 µg/mL,0.78 µg/mL,0.78,0.78 µg/mL,0.78 µg/mL,1.56 µg/mL,
O=C(O)c1ccc(-n2cc(CNc3cc(Cl)ccc3Cl)c(-c3ccc(C(F)(F)F)cc3)n2)cc1,0.78,0.78,0.78 µg/mL,0.78 µg/mL,0.78 µg/mL,1.56,0.78 µg/mL,0.78 µg/mL,3.12 µg/mL,
GENTAMICIN,,,,,,,,,,Activity (Staphylococcus aureus [27]): inactive
O=C(O)c1ccc(-n2cc(CNc3cc(Cl)c(F)cc3F)c(-c3ccc(C(F)(F)F)cc3)n2)cc1,1.56,0.78,1.56 µg/mL,0.78 µg/mL,1.56 µg/mL,3.12,0.78 µg/mL,1.56 µg/mL,6.25 µg/mL,
O=C(O)c1ccc(-n2cc(CNc3ccc(F)cc3)c(-c3ccc(C(F)(F)F)cc3)n2)cc1,6.25,3.12,6.25 µg/mL,6.25 µg/mL,12.5 µg/mL,12.5,1.56 µg/mL,6.25 µg/mL,25 µg/mL,
O=C(O)c1ccc(-n2cc(CNc3cccc(Cl)c3)c(-c3ccc(C(F)(F)F)cc3)n2)cc1,1.56,1.56,0.78 µg/mL,0.78 µg/mL,1.56 µg/mL,3.12,0.78 µg/mL,0.78 µg/mL,12.5 µg/mL,
O=C(O)c1ccc(-n2cc(CNc3cccc(Br)c3)c(-c3ccc(C(F)(F)F)cc3)n2)cc1,0.78,0.78,0.78 µg/mL,1.56 µg/mL,0.78 µg/mL,3.12,0.78 µg/mL,1.56 µg/mL,6.25 µg/mL,
O=C(O)c1ccc(-n2cc(CNc3ccc(F)c(Cl)c3F)c(-c3ccc(C(F)(F)F)cc3)n2)cc1,1.56,1.56,1.56 µg/mL,1.56 µg/mL,1.56 µg/mL,1.56,0.78 µg/mL,1.56 µg/mL,6.25 µg/mL,
O=C(O)c1ccc(-n2cc(CNc3ccc(Cl)cc3)c(-c3ccc(C(F)(F)F)cc3)n2)cc1,1.56,1.56,1.56 µg/mL,1.56 µg/mL,1.56 µg/mL,3.12,0.78 µg/mL,1.56 µg/mL,6.25 µg/mL,
O=C(O)c1ccc(-n2cc(CNc3cccc(OC(F)(F)F)c3)c(-c3ccc(C(F)(F)F)cc3)n2)cc1,0.78,0.78,0.78 µg/mL,50 µg/mL,0.78 µg/mL,3.12,0.78 µg/mL,0.78 µg/mL,3.12 µg/mL,
O=C(O)c1ccc(-n2cc(CNc3ccc(N4CCOCC4)c(C(F)(F)F)c3)c(-c3ccc(C(F)(F)F)cc3)n2)cc1,0.78,1.56,0.78 µg/mL,0.78 µg/mL,0.78 µg/mL,1.56,0.78 µg/mL,0.78 µg/mL,1.56 µg/mL,
O=C(O)c1ccc(-n2cc(CNc3ccccc3)c(-c3ccc(C(F)(F)F)cc3)n2)cc1,12.5,12.5,6.25 µg/mL,6.25 µg/mL,6.25 µg/mL,12.5,3.12 µg/mL,6.25 µg/mL,25 µg/mL,
O=C(O)c1ccc(-n2cc(CNc3cc(F)c(C(F)(F)F)c(F)c3)c(-c3ccc(C(F)(F)F)cc3)n2)cc1,1.56,1.56,1.56 µg/mL,1.56 µg/mL,1.56 µg/mL,3.12,0.78 µg/mL,6.25 µg/mL,12.5 µg/mL,
